Tests used:
Rattus norvegicus = species on record: Rattus norvegicus; assay: Hallucinogenic activity in rat; type: functional; details: for ED50: Rattus norvegicus
Method in brief: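 Rats were trained to discriminate saline from LSD tartrate (186 nmol/kg ip). The read-out was presses on the drug lever. […] At least 59% gave partial substitution.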

[1] = biological target: T1, 5-hydroxytryptamine receptor 2A (Rattus norvegicus, UniProt P14842); assay: Displacement of [125I]DOI from rat 5HT2A receptor
Method in brief: (§1)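 Stably transfected cells expressing rat 5-HT2A or 5-HT2C were serum-starved 5 h and pelleted. Binding used 50 mM Tris, 0.5 mM EDTA, 10 mM MgCl2, pH 7.4, incubated 60 min at 25 °C. Bound was separated by filtration onto PEI-soaked GF/B filters, then scintillation counting. Values came from competition curves.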

[2] = biological target: T1, 5-hydroxytryptamine receptor 2A; assay: (§2) Activity at rat 5HT2A receptor assessed as 5-HT-stimulated IP3 accumulation; type: functional
Method in brief: (§3)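 Rat 5-HT2A-expressing stable cell line, seeded and assayed at 70% confluence. Cells were labeled 18-20 h with [3H]myoinositol at 1.0 µCi/mL, then pretreated 15 min with 10 µM pargyline/10 mM LiCl. Drug exposure was 30 min at 37 °C under 5% CO2. The assay was stopped with 10 mM formic acid, and [3H]inositol phosphates were isolated on Dowex-1 columns.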

[3] = biological target: 5-hydroxytryptamine receptor 2A (Rattus norvegicus) (UniProt P14842); assay: as §2; type: functional; method in brief: as §3
[4] = biological target: T2, 5-hydroxytryptamine receptor 2C (Rattus norvegicus, UniProt P08909); assay: Displacement of [125I]DOI from rat 5HT2C receptor; method in brief: as §1
T2 sequence (P08909 whole entry): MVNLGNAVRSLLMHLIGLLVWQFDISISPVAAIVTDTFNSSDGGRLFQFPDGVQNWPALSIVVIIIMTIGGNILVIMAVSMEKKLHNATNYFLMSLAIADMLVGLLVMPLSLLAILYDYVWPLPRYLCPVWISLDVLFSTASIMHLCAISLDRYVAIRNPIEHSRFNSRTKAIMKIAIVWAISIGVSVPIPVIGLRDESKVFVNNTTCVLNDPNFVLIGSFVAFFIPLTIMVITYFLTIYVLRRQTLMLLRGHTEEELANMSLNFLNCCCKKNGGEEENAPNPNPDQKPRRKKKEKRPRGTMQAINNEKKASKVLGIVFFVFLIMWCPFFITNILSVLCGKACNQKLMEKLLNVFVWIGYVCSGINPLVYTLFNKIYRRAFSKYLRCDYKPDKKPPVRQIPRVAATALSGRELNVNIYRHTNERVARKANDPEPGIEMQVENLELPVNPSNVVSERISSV

Chain of 5-hydroxytryptamine receptor 2A (Rattus norvegicus) (P14842 whole entry): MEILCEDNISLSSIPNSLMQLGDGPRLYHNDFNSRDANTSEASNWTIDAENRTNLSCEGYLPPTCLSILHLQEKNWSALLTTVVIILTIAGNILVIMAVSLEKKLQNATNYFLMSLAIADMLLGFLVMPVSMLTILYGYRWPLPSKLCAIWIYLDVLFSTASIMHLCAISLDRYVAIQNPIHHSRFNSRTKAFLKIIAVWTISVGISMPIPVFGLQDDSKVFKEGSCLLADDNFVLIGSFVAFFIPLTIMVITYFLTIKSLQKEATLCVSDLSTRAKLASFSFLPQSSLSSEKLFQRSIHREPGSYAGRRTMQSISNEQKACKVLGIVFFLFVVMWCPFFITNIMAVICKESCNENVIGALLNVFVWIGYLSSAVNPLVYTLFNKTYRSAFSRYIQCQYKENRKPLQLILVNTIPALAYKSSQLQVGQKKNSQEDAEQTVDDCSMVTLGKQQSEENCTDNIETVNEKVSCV
T1 sequence (P14842 whole entry): as above

Row | SMILES | ED5 (Rattus norvegicus) | Ki [1] | EC50 [2] | Activity [3] | Ki [4] | ED50 (Rattus norvegicus)
1 | COc1cc2c(c(OC)c1OC)CCC2CN (racemic) | 6.6 µmol/kg | 130 nM | 6100 nM | 83% | 60 nM | –
2 | CCN(CC)C(=O)[C@@H]1C=C2c3cccc4[nH]cc(c34)C[C@H]2N(C)C1 [LYSERGIDE] | – | – | – | 20% | – | 0.037 µmol/kg
3 | COc1cc(CCN)cc(OC)c1OC [MESCALINE] | – | 360 nM | 11300 nM | 86% | 380 nM | 34 µmol/kg
4 | COc1cc2c(c(OC)c1OC)CC[C@@H]2CN | – | 1120 nM | > 50000 nM | 59% | – | –
5 | COc1cc2c(c(OC)c1OC)CC[C@H]2CN | – | 69 nM | 3200 nM | 88% | – | –

From ChEMBL document CHEMBL1138093, “C-(4,5,6-trimethoxyindan-1-yl)methanamine: a mescaline analogue designed using a homology model of the 5-HT2A receptor” (J Med Chem, 2006)
